Source: ChEMBL document CHEMBL1134494, “2-Amino-6-arylsulfonylbenzonitriles as non-nucleoside reverse transcriptase inhibitors of HIV-1” (J Med Chem, 2001)
pIC50: −log10 of the molar value.

Key:
MT4 = test: Cell culture cytotoxicity against MT-4 cells.; assay type: functional, cell-based; details: Homo sapiens
How it was run: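 MT4 cells were exposed to compound in parallel with the 5-day HIV-1 strain 3B cytopathic-effect assay. Compound-induced cytotoxicity is reported as the cell culture cytotoxicity IC50 (CCIC50).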

[1] = tested on: Human immunodeficiency virus 1; test: Antiviral activity against HIV-1 infected human MT-4 cells.; assay type: functional, organism-based; details: Human immunodeficiency virus 1, MT4
How it was run: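 HTLV-1-transformed MT4 cells were infected with HIV-1 strain 3B at 100× the amount giving a 50% drop in cell growth. They were cultured 5 days with a range of compound concentrations. IC50 is the concentration restoring 50% of infected-cell growth (cytopathic effect) relative to uninfected MT4 controls.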

[2] = molecular target: Human immunodeficiency virus type 1 reverse transcriptase (Human immunodeficiency virus 1, UniProt Q72547); test: Inhibitory activity against HIV-1 reverse transcriptase
How it was run: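 Recombinant HIV RT at 1 nM was combined with 40 nM Eu-chelate-labeled biotinylated DNA primer/RNA template and 100 nM Cy5-dUTP. Reactions were started with enzyme.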

SMILES | pIC50 (MT4) | pIC50 [1] | pIC50 [2]
N#Cc1c(N)cccc1[S+]([O-])c1cc(Cl)ccc1Cl (stereo unspecified) | < 3.70 | 5.01 | 5.21
N#Cc1ccccc1Sc1cccc(N)c1C#N | 4.38 | < 5.19 | 5.04
N#Cc1c(N)cccc1S(=O)(=O)c1cccc(C(F)(F)F)c1 | 3.71 | 5.46 | 5.28
COc1ccccc1S(=O)(=O)c1cccc(N)c1C#N | 3.84 | 6.22 | 5.85
N#Cc1c(N)cccc1[S+]([O-])c1cccc(Br)c1 (stereo unspecified) | – | 7.10 | 5.32
N#Cc1ccccc1S(=O)(=O)c1cccc(N)c1C#N | < 3.70 | 5.27 | 5.22
N#Cc1c(N)cccc1[S+]([O-])c1ccccc1Br (stereo unspecified) | 3.77 | 4.41 | < 4.72
Cc1cccc(Sc2cccc(N)c2C#N)c1 | 4.10 | 5.21 | 6.02
COc1cc(C)cc(Sc2cccc(N)c2C#N)c1 | 5.00 | 5.70 | 6.85
COc1cccc([S+]([O-])c2cccc(N)c2C#N)c1 (stereo unspecified) | < 4.10 | 4.80 | 4.72
N#Cc1c(N)cccc1Sc1ccccc1Cl | 4.48 | 5.39 | 5.14
N#Cc1c(N)cccc1Sc1cccc(Br)c1 | 4.28 | 5.29 | 4.82
N#Cc1cccc([S+]([O-])c2cccc(N)c2C#N)c1 (stereo unspecified) | < 3.70 | 4.85 | < 4.82
CCCOc1cc(C)cc(S(=O)(=O)c2cccc(N)c2C#N)c1 | 4.96 | 7.22 | –
N#Cc1c(N)cccc1Sc1cccc(N)c1 | 3.77 | 4.50 | < 4.64
N#Cc1c(N)cccc1S(=O)(=O)c1ccccc1 | < 5.30 | 5.70 | 5.16
Cc1cc(O)cc(S(=O)(=O)c2cccc(N)c2C#N)c1 | 3.78 | 6.37 | –
N#Cc1ccc(S(=O)(=O)c2cccc(N)c2C#N)cc1 | < 3.70 | 4.10 | < 4.74
COc1ccccc1Sc1cccc(N)c1C#N | < 3.70 | 5.37 | 5.57
N#Cc1c(N)cccc1[S+]([O-])c1cccc(C(F)(F)F)c1 (stereo unspecified) | 3.90 | 4.40 | < 4.66
Nc1cccc(S(=O)(=O)c2ccccc2)c1 | < 4.30 | < 4.30 | –
N#Cc1cccc(Sc2cccc(N)c2C#N)c1 | 4.10 | 5.76 | 5.96
N#Cc1cccc(S(=O)(=O)c2cccc(N)c2C#N)c1 | < 3.70 | 5.62 | 5.74
CCCCNc1cccc(S(=O)(=O)c2cc(C)cc(C)c2)c1C#N | < 3.70 | < 4.92 | –

SMILES | pIC50 (MT4) | pIC50 [1] | pIC50 [2]
N#Cc1c(N)cccc1Sc1ccc(Cl)cc1 | 3.95 | < 4.49 | 4.92
N#Cc1ccccc1[S+]([O-])c1cccc(N)c1C#N (stereo unspecified) | < 3.70 | 5.41 | 5.00
Cc1cccc([S+]([O-])c2cccc(N)c2C#N)c1 (stereo unspecified) | < 3.70 | 4.53 | 5.00
N#Cc1c(N)cccc1S(=O)(=O)c1cccc(Br)c1 | < 3.70 | 6.27 | 6.70
Cc1cc(Cl)cc([S+]([O-])c2cccc(N)c2C#N)c1 (stereo unspecified) | < 3.70 | 6.49 | 6.28
COc1cc([S+]([O-])c2cccc(N)c2C#N)cc(C(F)(F)F)c1 (stereo unspecified) | 3.97 | 5.68 | 6.05
O=[N+]([O-])c1ccccc1Sc1ccccc1[N+](=O)[O-] | < 3.70 | 4.03 | < 4.70
Cc1cc(Cl)cc(Sc2cccc(N)c2C#N)c1 | 4.80 | 5.75 | 5.77
Cc1ccc(S(=O)(=O)c2cccc(N)c2C#N)cc1 | < 3.70 | 5.02 | 5.14
N#Cc1c(N)cccc1Sc1cccc(C(F)(F)F)c1 | 4.47 | 4.89 | 5.15
O=[N+]([O-])c1ccccc1S(=O)(=O)c1ccccc1[N+](=O)[O-] | – | – | 4.85
N#Cc1c(N)cccc1Sc1cc(Cl)ccc1Cl | 5.37 | < 6.10 | 5.46
COc1ccc(S(=O)(=O)c2cccc(N)c2C#N)cc1 | < 3.70 | 4.60 | 4.89
N#Cc1c(N)cccc1Sc1ccccc1Br | 4.39 | 4.52 | < 4.68
Cc1cccc(S(=O)(=O)c2cccc(N)c2C#N)c1 | 3.75 | 6.40 | 6.70
Cc1ccccc1S(=O)(=O)c1cccc(N)c1C#N | < 3.70 | 5.64 | 5.35
COc1ccccc1[S+]([O-])c1cccc(N)c1C#N (stereo unspecified) | < 3.70 | 5.32 | 4.92
N#Cc1c(N)cccc1S(=O)(=O)c1ccccc1F | 4.24 | 5.52 | 5.30
COc1cccc(S(=O)(=O)c2cccc(N)c2C#N)c1 | < 3.70 | 6.05 | 6.22
N#Cc1c(F)cccc1S(=O)(=O)c1cc(Cl)cc(Cl)c1 | 3.73 | 4.38 | –
Cc1ccc(Sc2cccc(N)c2C#N)cc1 | < 3.70 | 3.94 | 5.24
N#Cc1c(N)cccc1S(=O)(=O)c1cc(Cl)ccc1Cl | < 3.70 | 6.52 | 6.52
N#Cc1ccc(Sc2cccc(N)c2C#N)cc1 | < 3.70 | 4.36 | < 4.72
N#Cc1c(N)cccc1Sc1cccc(F)c1 | 3.79 | 5.01 | 4.92

SMILES | pIC50 (MT4) | pIC50 [1] | pIC50 [2]
COc1cc(C)cc(S(=O)(=O)c2cccc(F)c2C#N)c1 | 5.10 | 4.29 | –
N#Cc1c(N)cccc1S(=O)(=O)c1ccc2ccccc2c1 | < 3.70 | 7.30 | 7.52
N#Cc1c(N)cccc1S(=O)(=O)c1cccc(F)c1 | < 3.70 | 5.52 | –
CCOc1cc(C)cc(S(=O)(=O)c2cccc(N)c2C#N)c1 | 5.05 | 7.22 | –
N#Cc1c(N)cccc1S(=O)(=O)c1ccc(Br)cc1 | < 3.70 | 4.70 | < 4.85
COc1cccc(Sc2cccc(N)c2C#N)c1 | < 3.70 | 5.22 | 5.82
O=[N+]([O-])c1ccccc1S(=O)(=O)c1ccccc1 | – | 5.66 | 4.80
Cc1ccc([S+]([O-])c2cccc(N)c2C#N)cc1 (stereo unspecified) | < 3.70 | 4.31 | < 4.68
Cc1cc(C)cc(Sc2cccc(N)c2C#N)c1 | < 5.70 | 6.37 | 5.96
N#Cc1ccc([S+]([O-])c2cccc(N)c2C#N)cc1 (stereo unspecified) | < 3.70 | < 3.70 | < 4.64
Cc1cc(C)cc(S(=O)(=O)c2cccc(NC3CCCCC3)c2C#N)c1 | < 3.70 | < 3.70 | –
Cc1cc(C)cc([S+]([O-])c2cccc(N)c2C#N)c1 (stereo unspecified) | 3.70 | 6.47 | 6.30
N#Cc1c(N)cccc1[S+]([O-])c1ccc(Br)cc1 (stereo unspecified) | < 3.70 | 4.69 | < 4.68
COc1ccc([S+]([O-])c2cccc(N)c2C#N)cc1 (stereo unspecified) | < 3.70 | < 3.70 | < 4.70
N#Cc1c(N)cccc1S(=O)(=O)c1ccccc1Cl | < 3.70 | 5.39 | 5.23
COc1cc(Sc2cccc(N)c2C#N)cc(C(F)(F)F)c1 | 5.05 | 5.29 | 4.89
CCCCOc1cc(C)cc(S(=O)(=O)c2cccc(N)c2C#N)c1 | < 5.70 | 6.22 | 6.40
N#Cc1c(N)cccc1Sc1cccc(Cl)c1 | 4.28 | 5.13 | 4.80
N#Cc1c(N)cccc1S(=O)(=O)c1ccccc1Br | 4.40 | 5.30 | 4.92
N#Cc1c(N)cccc1Sc1ccccc1 | 3.77 | 4.84 | 5.06
N#Cc1c(N)cccc1S(=O)(=O)c1ccc(Cl)cc1 | < 5.30 | 5.52 | –
Cc1ccccc1[S+]([O-])c1cccc(N)c1C#N (stereo unspecified) | < 3.70 | 4.03 | < 4.68
Cc1cc(C)cc(S(=O)(=O)c2cccc(F)c2C#N)c1 | < 3.70 | 5.82 | –
N#Cc1c(N)cccc1S(=O)(=O)c1cccc(Cl)c1 | < 3.70 | 6.23 | 6.40
